Among the data in BindingDB's records for doi:10.1016/j.bmc.2018.07.042 (Human Biomolecular Research Institute, 2018) are EC50 values, retold here.

The structures appear in SMILES notation.

The EC50 is the concentration that produces a half-maximal response.

The target of experiment [1] is T1, Cellular tumor antigen p53 (Homo sapiens, UniProt P04637). The experiment is described as follows: Induction of p53 transcriptional activity (unknown origin) expressed in HEK293 cells coexpressing TK-driven Rluc after 20 to 22 hrs by luciferase reporter gene assay. Put shortly: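 Transient transfection of HEK-293 cells with a p53-Luc vector (13x p53-binding consensus response element) plus TK-driven Renilla luciferase for normalization. Protocol was as for the Wnt reporter, but final serum was 2.5%. Cells were treated or given DMSO for 20-22 h in triplicate. Firefly/Renilla signal relative to DMSO was fit by nonlinear regression for […].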
T1 sequence (P04637 whole entry): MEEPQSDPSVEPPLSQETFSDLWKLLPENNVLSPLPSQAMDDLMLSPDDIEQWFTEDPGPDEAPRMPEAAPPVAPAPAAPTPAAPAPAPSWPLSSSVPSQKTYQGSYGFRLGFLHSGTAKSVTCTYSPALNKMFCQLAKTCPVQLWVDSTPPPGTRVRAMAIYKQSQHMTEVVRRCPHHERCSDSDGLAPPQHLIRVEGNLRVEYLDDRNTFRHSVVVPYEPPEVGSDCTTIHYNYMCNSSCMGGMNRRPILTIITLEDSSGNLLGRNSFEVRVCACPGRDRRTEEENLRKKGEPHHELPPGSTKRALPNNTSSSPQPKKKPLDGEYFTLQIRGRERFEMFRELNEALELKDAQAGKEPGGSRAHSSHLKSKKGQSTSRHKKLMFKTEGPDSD
In general terms: In a reporter assay the amount or activity of a reporter protein is the signal.

Experiment [2] concerns the target T1, Cellular tumor antigen p53. The experiment in a line: Activation of p53 in human MCF7 cell lysates assessed as increase in total p53 protein level by Western blot analysis. Background: In western blotting, separated proteins are transferred to a membrane and probed.

Compound `O=S(=O)(c1ccc(-n2cncn2)cc1)N1CCCc2ccccc21` displayed a 50% effective concentration (EC50) in experiment [1] above 5000 nM.
On the same count and under the same terms, as for `O=C1CCCN1c1ccc(S(=O)(=O)N2CCCc3ccccc32)cc1`, the figure is 12 nM; as for `COc1ccc2c(c1)N(C)CCN2S(=O)(=O)c1ccc(N2CCCC2=O)cc1`, 4 nM.
As for `CN1CCN(S(=O)(=O)c2ccc(N3CCCC3=O)cc2)c2ccccc21`, the EC50 in experiment [1] is 2 nM; in experiment [2], 18 nM.
`Cc1ccc2c(c1)CCCN2S(=O)(=O)c1ccc(N2CCCC2=O)cc1`: in experiment [1], it took 4 nM to reach a half-maximal effect (EC50).
In the case of `CC(C)(C)c1ccc2c(c1)CCCN2S(=O)(=O)c1ccc(N2CCCC2=O)cc1`, the EC50 in experiment [1] is 152 nM.
Consider `CN1CCN(S(=O)(=O)c2ccc(N3CCC=N3)cc2)c2ccccc21`, for which the EC50 in experiment [1] was 74 nM.
The same measure, in the same setting: as for `CCCN(c1ccccc1)S(=O)(=O)c1ccc(N2CCCC2=O)cc1`, the figure is 158 nM.
Same read-out and setting: next, `CN1CCN(S(=O)(=O)c2ccc(N3CCCC3)cc2)c2ccccc21`: 65 nM.
In turn, `COc1ccc2c(c1)CCCN2S(=O)(=O)c1ccc(N2CCCC2=O)cc1` gave an EC50 in experiment [1] of 9 nM.
